Test results published in PMC11303814 (Nature Communications, 2024).
Changes are numbered by the printed parent chain. Entries after “also recorded” stand apart in the source; their conditions may differ.

Experiments:
Type in all cases: cell-based
rP2X7-R125A/I214A = target: T1, rP2X7-R125A/I214A (Rattus norvegicus, UniProt Q64663, I214A/R125A); assay: TEVC dose response; details: read-out: EC50 (apparent affinity), mean ± SD, triplicate
T1 sequence (Q64663 1-595 R125A/I214A): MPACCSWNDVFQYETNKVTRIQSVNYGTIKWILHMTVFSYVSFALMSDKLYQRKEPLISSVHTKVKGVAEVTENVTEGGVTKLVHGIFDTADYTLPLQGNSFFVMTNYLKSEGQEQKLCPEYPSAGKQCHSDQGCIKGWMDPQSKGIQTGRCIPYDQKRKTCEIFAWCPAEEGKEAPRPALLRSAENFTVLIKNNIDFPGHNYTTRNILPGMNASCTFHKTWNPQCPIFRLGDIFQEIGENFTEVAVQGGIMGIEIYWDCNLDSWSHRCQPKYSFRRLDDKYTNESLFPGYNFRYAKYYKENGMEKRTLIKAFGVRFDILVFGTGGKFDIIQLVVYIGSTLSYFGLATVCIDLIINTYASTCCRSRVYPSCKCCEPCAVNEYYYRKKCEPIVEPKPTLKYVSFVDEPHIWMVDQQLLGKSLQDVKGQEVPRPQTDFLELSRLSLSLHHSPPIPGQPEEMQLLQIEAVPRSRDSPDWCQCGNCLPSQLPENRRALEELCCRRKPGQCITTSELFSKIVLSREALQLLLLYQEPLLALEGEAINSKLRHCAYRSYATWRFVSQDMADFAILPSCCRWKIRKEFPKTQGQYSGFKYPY
Procedure, shortened: (§1)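 TEVC was run on Xenopus oocytes ~20 h after injection of wild-type or mutant rP2X7 mRNA, in pH 7.4 HEPES buffer with 0.1 mM flufenamic acid. Receptors were facilitated at 100 µM before recording. Dilution series: ATP 1.5 mM–2 µM (7 points), BzATP 300–0.14 µM (8 points). Responses were normalized to the largest concentration, fitted by nonlinear regression for EC50, and averaged across triplicates (mean ± SD).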

rP2X7-I214G = target: T2, rP2X7-I214G (Rattus norvegicus, UniProt Q64663, I214G); assay: TEVC dose response; details: read-out: EC50 (apparent affinity), mean ± SD, triplicate
T2 sequence (Q64663 1-595 I214G): T1 sequence (Q64663 1-595 R125A/I214A) with A125R, A214G
Procedure, shortened: as §1

wild-type rP2X7 = target: T3, wild-type rP2X7 (Rattus norvegicus, UniProt Q64663); assay: TEVC efficacy experiments, wild-type rP2X7 in oocytes; details: WT rP2X7, identical concentrations of ATP and BzATP
T3 sequence (Q64663 1-595): T1 sequence (Q64663 1-595 R125A/I214A) with A125R, A214I
Procedure, shortened: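 Oocytes expressing rP2X7 (~20 h after mRNA injection), TEVC in pH 7.4 HEPES/flufenamic acid buffer. Each oocyte first received 100 µM ATP as the normalization reference, then sequentially 50 µM ATP, 50 µM BzATP, 100 µM ATP and 100 µM BzATP, with buffer washout to baseline between applications. Normalized currents are from triplicates per concentration per construct; mean ± SD.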

rP2X7-R125A = target: T4, rP2X7-R125A (Rattus norvegicus, UniProt Q64663, R125A); assay: TEVC dose response; details: read-out: EC50 (apparent affinity), mean ± SD, triplicate
T4 sequence (Q64663 1-595 R125A): T1 sequence (Q64663 1-595 R125A/I214A) with A214I
Procedure, shortened: as §1

EC50 (rP2X7-R125A/I214A)	EC50 (rP2X7-I214G)	EC50 (rP2X7-R125A)	Molecule	efficacy (agonist character, current amplitude) (wild-type rP2X7)
14 ± 2 µM	8 ± 1 µM	5 ± 1 µM	BzATP	full agonist; also recorded: greater inward current than ATP
77 ± 10 µM	171 ± 14 µM	41 ± 14 µM	Nc1ncnc2c1ncn2[C@@H]1O[C@H](COP(=O)(O)OP(=O)(O)OP(=O)(O)O)[C@@H](O)[C@H]1O [ATP]	partial agonist
